Data from ChEMBL document CHEMBL1137302 (J Med Chem, 2006).
Calls of active or inactive are those of the source. The calls are words filed in the database; no cut-off is given here.

Columns and labels:
[1] = molecular target: T1, D(2) dopamine receptor (Homo sapiens, UniProt P14416); experiment: Binding affinity to human D2S receptor
[2] = molecular target: D(3) dopamine receptor (Homo sapiens) (UniProt P35462); experiment: Agonist activity at human D3 receptor in HEK293 cells coexpressing G-alpha-qo5 by FLIPR upto 10 uM; format: functional, cell-based
Chain of D(3) dopamine receptor (Homo sapiens) (P35462 whole entry): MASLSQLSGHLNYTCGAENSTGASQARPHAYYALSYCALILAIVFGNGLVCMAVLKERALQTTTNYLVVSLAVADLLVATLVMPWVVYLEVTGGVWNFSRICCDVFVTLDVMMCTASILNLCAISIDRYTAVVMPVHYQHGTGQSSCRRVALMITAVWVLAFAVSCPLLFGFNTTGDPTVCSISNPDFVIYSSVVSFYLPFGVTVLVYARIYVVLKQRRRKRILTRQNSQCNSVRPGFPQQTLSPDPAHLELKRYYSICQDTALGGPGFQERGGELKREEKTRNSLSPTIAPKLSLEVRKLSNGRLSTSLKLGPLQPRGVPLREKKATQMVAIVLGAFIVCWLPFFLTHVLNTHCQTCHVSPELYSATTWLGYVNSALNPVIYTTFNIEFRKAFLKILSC

[3] = species: Mustela putorius furo; experiment: Induction of emesis in ferret; format: functional, organism-based
[4] = species: Mustela putorius furo; experiment: Induction of nausea in ferret; format: functional, organism-based
[5] = Agonist activity at ferret D4 receptor in HEK293 cells coexpressing G-alpha-qo5 by FLIPR; format: functional, cell-based, Mustela putorius furo; conditions: Mustela putorius
How it was run: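 HEK cells cotransfected with ferret D4 receptor and chimeric G protein Gqo5, with receptor activation read as a calcium flux signal on FLIPR. EC50 is the concentration giving half-maximal activation.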

[6] = molecular target: T2, D(4) dopamine receptor (Rattus norvegicus, UniProt P30729); experiment: Agonist activity at rat D4 receptor in HEK293 cells coexpressing G-alpha-qo5 by FLIPR; format: functional, cell-based
T2 sequence (P30729 whole entry): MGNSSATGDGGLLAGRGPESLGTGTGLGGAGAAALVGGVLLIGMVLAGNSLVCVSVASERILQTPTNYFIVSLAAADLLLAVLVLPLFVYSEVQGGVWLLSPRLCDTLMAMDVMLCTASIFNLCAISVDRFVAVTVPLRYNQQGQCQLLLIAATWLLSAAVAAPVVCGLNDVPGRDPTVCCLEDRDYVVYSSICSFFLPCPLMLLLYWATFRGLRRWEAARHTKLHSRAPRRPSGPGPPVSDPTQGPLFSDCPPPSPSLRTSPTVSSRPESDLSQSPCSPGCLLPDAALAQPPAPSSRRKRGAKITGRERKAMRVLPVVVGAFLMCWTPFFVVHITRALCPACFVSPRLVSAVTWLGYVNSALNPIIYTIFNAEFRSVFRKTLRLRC

[7] = molecular target: T3, D(4) dopamine receptor (Rattus norvegicus) (UniProt P30729); experiment: Agonist activity at rat D4 receptor in HEK293 cells co-expressing Galphaqo5 by FLIPR relative to dopamine; format: functional, cell-based
T3 sequence (whole entry): T2 sequence (P30729 whole entry)

[8] = molecular target: D(2) dopamine receptor (Rattus norvegicus) (UniProt P61169); experiment: Agonist activity at rat D2 receptor in HEK293 cells coexpressing G-alpha-qo5 by FLIPR relative to dopamine upto 10 uM; format: functional, cell-based
Chain of D(2) dopamine receptor (Rattus norvegicus) (P61169 whole entry): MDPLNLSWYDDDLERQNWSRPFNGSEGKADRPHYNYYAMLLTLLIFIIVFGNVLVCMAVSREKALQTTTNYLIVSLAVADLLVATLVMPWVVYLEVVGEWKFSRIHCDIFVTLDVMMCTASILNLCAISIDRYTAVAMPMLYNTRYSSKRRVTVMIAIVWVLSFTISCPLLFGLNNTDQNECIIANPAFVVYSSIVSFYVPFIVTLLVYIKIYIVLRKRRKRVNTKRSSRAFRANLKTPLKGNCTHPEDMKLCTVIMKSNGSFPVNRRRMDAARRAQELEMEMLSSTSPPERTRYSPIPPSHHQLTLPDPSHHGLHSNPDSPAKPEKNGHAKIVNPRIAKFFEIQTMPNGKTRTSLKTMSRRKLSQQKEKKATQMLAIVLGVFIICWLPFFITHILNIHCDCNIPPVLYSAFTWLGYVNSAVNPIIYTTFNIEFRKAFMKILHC
How it was run: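 Ca2+ flux by FLIPR in HEK cells cotransfected with the D2 receptor (human, ferret or rat) plus chimeric G protein Gqo5.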

[9] = molecular target: T4, D(4) dopamine receptor (Homo sapiens) (UniProt P21917); experiment: Activity at human D4.4 receptor in HEK293 cells co-expressing Galphaqo5 by FLIPR; format: functional, cell-based; conditions: filed as agonist
T4 sequence (whole entry): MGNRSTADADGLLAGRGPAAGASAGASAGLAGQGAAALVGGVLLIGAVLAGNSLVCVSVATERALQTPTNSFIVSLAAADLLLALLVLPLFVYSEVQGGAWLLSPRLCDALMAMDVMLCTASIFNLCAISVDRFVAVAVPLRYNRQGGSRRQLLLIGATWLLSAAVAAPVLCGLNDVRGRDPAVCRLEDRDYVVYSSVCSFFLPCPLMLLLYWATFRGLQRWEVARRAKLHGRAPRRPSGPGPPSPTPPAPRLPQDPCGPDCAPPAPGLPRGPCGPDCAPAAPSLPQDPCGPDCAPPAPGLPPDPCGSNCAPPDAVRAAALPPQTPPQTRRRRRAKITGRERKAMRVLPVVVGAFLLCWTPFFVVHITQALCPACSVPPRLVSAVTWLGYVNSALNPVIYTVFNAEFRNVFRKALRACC

[10] = molecular target: T1, D(2) dopamine receptor; experiment: Displacement of [125I]7-OH-PIPAT from human D2L receptor expressed in HEK293 cell membrane; format: cell membranes
[11] = molecular target: Phosphodiesterase 1 (Homo sapiens) (UniProt P54750+Q01064+Q14123); experiment: Activity at PDE1 at 10 uM; format: protein assay
How it was run: (§1)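 Broad selectivity panel (over 70 receptors, ion channels and neuronal receptors, PDE1-6 included) run at a single 10 µM concentration.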

[12] = molecular target: Phosphodiesterase 3 (Homo sapiens) (UniProt Q14432+Q13370); experiment: Activity at PDE3 at 10 uM; format: protein assay; how it was run: as §1
[13] = molecular target: Phosphodiesterase 4 (Homo sapiens) (UniProt P27815+Q08499+Q07343+Q08493); experiment: Activity at PDE4 at 10 uM; format: protein assay; how it was run: as §1
[14] = molecular target: cGMP-specific 3',5'-cyclic phosphodiesterase (Homo sapiens) (UniProt O76074); experiment: Activity at PDE5 at 10 uM; how it was run: as §1
[15] = system: Rattus norvegicus; experiment: Proerectile activity in rat measured as incidence of penile erection at 0.1 umol/kg, sc; format: functional
How it was run: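 Conscious male rats were given a single subcutaneous injection and observed for penile erections over the following 60 min. The read-out was the incidence of erections, expressed as % of animals ± SEM (n = 12–32 animals per group), with significance tested against controls. The value is the maximal incidence at the maximally effective dose.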

[16] = Half life in monkey at 1 mg/kg, po; format: ADME, organism-based, Macaca mulatta; design: dose 1 mg/kg, route oral; conditions: rhesus monkey, in vivo
How it was run: (§2)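 Single 1 mg/kg dose given iv, sc or orally to Sprague-Dawley rats, dogs and monkeys; plasma concentrations followed over time (mean ± SEM, n = 3). Cmax, AUC, half-life, clearance and bioavailability calculated from the curves.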

[17] = Cmax in rat at 1 mg/kg, sc; format: ADME, organism-based; design: dose 1 mg/kg, route subcutaneous; conditions: in vivo; how it was run: as §2
[18] = Cmax in rat at 1 mg/kg, po; format: ADME, organism-based; design: dose 1 mg/kg, route oral; conditions: in vivo; how it was run: as §2
[19] = Bioavailability in rat at 1 mg/kg, sc; format: ADME, organism-based; conditions: in vivo; how it was run: as §2
[20] = Bioavailability in rat at 1 mg/kg, po; format: ADME, organism-based; conditions: in vivo; how it was run: as §2
[21] = Bioavailability in monkey at 1 mg/kg, po; format: ADME, organism-based, Macaca mulatta; conditions: rhesus monkey, in vivo; how it was run: as §2
[22] = Half life in rat at 1 mg/kg, sc; format: ADME, organism-based; design: dose 1 mg/kg, route subcutaneous; conditions: in vivo; how it was run: as §2
[23] = Half life in rat at 1 mg/kg, po; format: ADME, organism-based; design: dose 1 mg/kg, route oral; conditions: in vivo; how it was run: as §2
[24] = Cmax in dog at 1 mg/kg, po; format: ADME, organism-based, Canis lupus familiaris; design: dose 1 mg/kg, route oral; conditions: in vivo; how it was run: as §2
[25] = Cmax in monkey at 1 mg/kg, po; format: ADME, organism-based, Macaca mulatta; design: dose 1 mg/kg, route oral; conditions: rhesus monkey, in vivo; how it was run: as §2
[26] = AUC in dog at 1 mg/kg, po; format: ADME, organism-based, Canis lupus familiaris; design: dose 1 mg/kg, route oral; conditions: plasma; how it was run: as §2
[27] = molecular target: hERG (Homo sapiens, UniProt Q12809); experiment: Blockade of current at hERG expressed in HEK293 cells at 1 ug/mL; format: cell-based; conditions: HEK293 cells that express hERG
Chain of hERG (Q12809 whole entry): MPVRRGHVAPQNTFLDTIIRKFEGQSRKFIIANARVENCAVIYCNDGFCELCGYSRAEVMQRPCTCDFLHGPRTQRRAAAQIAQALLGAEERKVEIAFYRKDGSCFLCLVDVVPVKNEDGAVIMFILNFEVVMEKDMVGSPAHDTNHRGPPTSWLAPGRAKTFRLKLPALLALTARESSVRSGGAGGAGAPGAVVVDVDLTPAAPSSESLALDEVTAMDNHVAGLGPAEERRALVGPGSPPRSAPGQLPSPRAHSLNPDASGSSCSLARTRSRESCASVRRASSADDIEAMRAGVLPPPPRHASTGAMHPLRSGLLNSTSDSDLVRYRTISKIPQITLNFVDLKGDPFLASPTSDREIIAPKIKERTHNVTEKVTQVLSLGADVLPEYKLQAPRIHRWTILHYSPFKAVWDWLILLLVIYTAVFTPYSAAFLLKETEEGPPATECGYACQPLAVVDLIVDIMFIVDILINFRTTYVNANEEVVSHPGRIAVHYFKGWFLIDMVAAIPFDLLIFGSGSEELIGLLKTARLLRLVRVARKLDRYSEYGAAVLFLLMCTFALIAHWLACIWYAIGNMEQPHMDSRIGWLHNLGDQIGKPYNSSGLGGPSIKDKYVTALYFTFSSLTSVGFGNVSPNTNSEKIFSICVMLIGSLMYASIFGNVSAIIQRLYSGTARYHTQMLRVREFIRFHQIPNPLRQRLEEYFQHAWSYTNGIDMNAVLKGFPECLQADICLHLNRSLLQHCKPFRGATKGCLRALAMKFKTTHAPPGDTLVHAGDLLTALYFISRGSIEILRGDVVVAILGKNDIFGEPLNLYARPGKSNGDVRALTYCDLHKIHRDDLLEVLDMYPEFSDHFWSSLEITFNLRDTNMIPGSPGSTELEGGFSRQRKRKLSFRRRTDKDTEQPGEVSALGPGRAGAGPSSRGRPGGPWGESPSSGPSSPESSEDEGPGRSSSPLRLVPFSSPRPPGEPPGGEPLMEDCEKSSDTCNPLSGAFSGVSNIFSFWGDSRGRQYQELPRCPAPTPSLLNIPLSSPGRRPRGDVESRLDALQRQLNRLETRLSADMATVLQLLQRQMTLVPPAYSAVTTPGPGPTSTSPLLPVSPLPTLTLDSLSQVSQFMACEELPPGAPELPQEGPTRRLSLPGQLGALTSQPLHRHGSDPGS
How it was run: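 hERG stably expressed in HEK 293 cells (MEM with 10% FBS, G418), whole-cell voltage clamp. Pipette: K aspartate/KCl/EGTA/MgATP, pH 7.3. Bath: NaCl-based HEPES, pH 7.4. Compound dissolved in DMSO and diluted in bath (DMSO ≤0.1%), one concentration per cell. Steps to -25, 0, 25, 50 mV for 3 s, then -50 mV for 4 s, from -80 mV every 15 s.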

[28] = system: D(2) dopamine receptor (Mustela putorius furo); experiment: Agonist activity at ferret D2 receptor in HEK293 cells coexpressing Galphaqo5 by FLIPR relative to dopamine upto 10 uM

T1 sequence (P14416 whole entry): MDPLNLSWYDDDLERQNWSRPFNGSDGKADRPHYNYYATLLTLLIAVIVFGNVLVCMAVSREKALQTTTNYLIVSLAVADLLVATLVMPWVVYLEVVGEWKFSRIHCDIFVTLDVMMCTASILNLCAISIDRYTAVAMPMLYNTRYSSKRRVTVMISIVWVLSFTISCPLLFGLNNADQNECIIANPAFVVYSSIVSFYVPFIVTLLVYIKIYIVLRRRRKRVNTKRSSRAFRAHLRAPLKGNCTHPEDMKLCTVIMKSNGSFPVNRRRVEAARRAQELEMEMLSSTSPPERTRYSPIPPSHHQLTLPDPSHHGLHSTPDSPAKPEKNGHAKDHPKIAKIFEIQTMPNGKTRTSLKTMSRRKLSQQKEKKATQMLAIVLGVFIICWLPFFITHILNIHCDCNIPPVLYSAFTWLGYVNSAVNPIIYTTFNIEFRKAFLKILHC

In the case of Cc1cccc(C(=O)NCN2CCC(c3cccc[n+]3[O-])CC2)c1, the Ki [1] is reported as > 10000 nM, the Activity [2] is reported as “inactive” and the Activity [3] is reported as “inactive”. The Activity [4] was “inactive”, the EC50 [5] was 160 nM and the EC50 [6] was 93 nM. The Efficacy [7] was 78%, the Activity [8] was “inactive” and the Activity [9] was “Agonist”. The Ki [10] was > 10000 nM, the Activity [11] was “inactive” and the Activity [12] was “inactive”. For the same molecule, the Activity [13] was “inactive”, the Activity [14] was “inactive” and the Activity [15] was 75%. For the same molecule, the half-life [16] was 2 h, the Cmax [17] was 465 ng/mL and the Cmax [18] was 417 ng/mL. For the same molecule, the bioavailability [19] was 84%, the bioavailability [20] was 68% and the bioavailability [21] was 91%. It also gave a half-life [22] of 1.2 h, a half-life [23] of 1.8 h and a Cmax [24] of 1420 ng/mL. It also gave a Cmax [25] of 660 ng/mL, an AUC [26] of 4280 ng·h/mL and an inhibition at 1 ug/mL [27] of 14.4%. The Activity [28] was “inactive”.
